Reference: ChEMBL document CHEMBL1142097, “EthA, a common activator of thiocarbamide-containing drugs acting on different mycobacterial targets” (Antimicrob Agents Chemother, 2007)
In brackets after ≈: the same amount, converted by molar mass. Activity calls are given as the source filed them. The calls are words filed in the database; no cut-off is given here.

How the values were obtained:
[1] = Antimycobacterial activity against Mycobacterium bovis BCG str. Pasteur 1173P2 overexpressing ethA gene; assay type: functional; details: Mycobacterium tuberculosis variant bovis BCG
Method in brief: (§1)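 Agar MIC on Middlebrook 7H9 or 7H11 with OADC (ADC substituted for isoxyl-type drugs) plus graded drug levels; serial 10-fold dilutions of actively growing culture plated, incubated 37°C for 10–14 days; MIC = lowest concentration blocking 99% of growth. Recombinant Pasteur strains selected with 25 μg/ml kanamycin; ethR::hyg mutant carries a hygromycin-marked transposon in ethR.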

[2] = tested on: Mycobacterium tuberculosis; experiment: Antimycobacterial activity against Mycobacterium bovis BCG NCTC 5692; assay type: functional; details: Mycobacterium tuberculosis variant bovis BCG; method in brief: as §1
[3] = tested on: Mycobacterium tuberculosis; experiment: Antimycobacterial activity against Mycobacterium bovis BCG NCTC 5692 with ethR-knockout mutant; assay type: functional, variant bovis BCG; method in brief: as §1
[4] = Antimycobacterial activity against Mycobacterium bovis BCG str. Pasteur 1173P2 overexpressing ethR gene; assay type: functional; details: Mycobacterium tuberculosis variant bovis BCG; method in brief: as §1
[5] = tested on: Mycobacterium tuberculosis; experiment: Inhibition of oleic acid synthesis in Mycobacterium bovis BCG NCTC 5692 with ethR-knockout mutant assessed as incorporation of [2-14C]acetate; assay type: functional, organism-based; details: variant bovis BCG
Method in brief: (§2)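 Mid-log cultures in Sauton medium exposed to graded drug concentrations (μg/ml) for 16 h at 37°C, then pulsed with 1 μCi/ml [2-14C]acetate for 8 h at 37°C. Cells PBS-washed, hydrolysed with 15% tetrabutylammonium hydroxide at 100°C overnight, methylated with CH3I in CH2Cl2; fatty and mycolic acid methyl esters resolved by TLC and autoradiographed.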

[6] = tested on: Mycobacterium tuberculosis; experiment: Inhibition of mycolic acid synthesis in Mycobacterium bovis BCG NCTC 5692 with ethR-knockout mutant assessed as incorporation of [2-14C]acetate; assay type: functional, organism-based; details: variant bovis BCG; method in brief: as §2
[7] = tested on: Mycobacterium tuberculosis; experiment: Inhibition of mycolic acid synthesis in Mycobacterium bovis BCG NCTC 5692 assessed as incorporation of [2-14C]acetate; assay type: functional, organism-based; details: variant bovis BCG; method in brief: as §2
[8] = tested on: Mycobacterium tuberculosis; experiment: Inhibition of oleic acid synthesis in Mycobacterium bovis BCG NCTC 5692 assessed as incorporation of [2-14C]acetate; assay type: functional, organism-based; details: variant bovis BCG; method in brief: as §2

Compound | MIC [1] | MIC [2] | MIC [3] | MIC [4] | Activity [5] | Activity [6] | Activity [7] | Activity [8]
COc1ccc(/C(C)=N/NC(N)=S)cc1 | 0.25 µg/mL (≈ 1.12 µM) | 2.5 µg/mL (≈ 11.2 µM) | 0.25 µg/mL (≈ 1.12 µM) | 0.5 µg/mL (≈ 2.24 µM) |  |  |  | 
CC(C)CCSc1ccc(NC(=S)Nc2ccc(SCCC(C)C)cc2)cc1 | 5 µg/mL (≈ 11.6 µM) | 25 µg/mL (≈ 57.8 µM) | 2.5 µg/mL (≈ 5.78 µM) | 40 µg/mL (≈ 92.4 µM) | Active | Active |  | 
CC(=O)Nc1ccc(/C=N/NC(N)=S)cc1 [AMITHIOZONE] | 0.25 µg/mL (≈ 1.06 µM) | 2.5 µg/mL (≈ 10.6 µM) | 0.25 µg/mL (≈ 1.06 µM) | 2.5 µg/mL (≈ 10.6 µM) |  | Active | Active | inactive
CCc1cc(C(N)=S)ccn1 [ETHIONAMIDE] | 0.25 µg/mL (≈ 1.5 µM) | 5 µg/mL (≈ 30.1 µM) | 0.5 µg/mL (≈ 3.01 µM) | 10 µg/mL (≈ 60.2 µM) |  | Active |  | 
NC(=S)N/N=C/c1cccnc1 [NICOTHIAZONE] | 10 µg/mL (≈ 55.5 µM) | 25 µg/mL (≈ 139 µM) | 5 µg/mL (≈ 27.7 µM) | 75 µg/mL (≈ 416 µM) |  |  |  | 
CC(C)CCOc1ccc(NC(=S)Nc2ccc(OCCC(C)C)cc2)cc1 [TIOCARLIDE] | 0.1 µg/mL (≈ 0.25 µM) | 1 µg/mL (≈ 2.5 µM) | 0.5 µg/mL (≈ 1.25 µM) | 0.25 µg/mL (≈ 0.624 µM) | Active |  | Active | Active
